Screening data: PubChem BioAssay, several laboratories
ANO1 activ: mouse TMEM16A channel activation, primary screen; Q8BHY3; HEK293 TMEM16A/YFP-H148Q/I152L, iodide quench fluorescence; stronger effect = lower value; B-score at 10 µM; 340,000 compounds, 0.3% hits;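 active means fluorescence-ratio B-score plate-corrected deviation score at least 3 library SD below zero, with starting fluorescence score within 5 deviations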;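 further: channel opened by trigger with iodide after compound preincubation; score built on the fluorescence ratio of max minus min over baseline; more negative score means more quench and so TMEM16A activation or potentiation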
Target sequence (Q8BHY3 whole entry, looked up): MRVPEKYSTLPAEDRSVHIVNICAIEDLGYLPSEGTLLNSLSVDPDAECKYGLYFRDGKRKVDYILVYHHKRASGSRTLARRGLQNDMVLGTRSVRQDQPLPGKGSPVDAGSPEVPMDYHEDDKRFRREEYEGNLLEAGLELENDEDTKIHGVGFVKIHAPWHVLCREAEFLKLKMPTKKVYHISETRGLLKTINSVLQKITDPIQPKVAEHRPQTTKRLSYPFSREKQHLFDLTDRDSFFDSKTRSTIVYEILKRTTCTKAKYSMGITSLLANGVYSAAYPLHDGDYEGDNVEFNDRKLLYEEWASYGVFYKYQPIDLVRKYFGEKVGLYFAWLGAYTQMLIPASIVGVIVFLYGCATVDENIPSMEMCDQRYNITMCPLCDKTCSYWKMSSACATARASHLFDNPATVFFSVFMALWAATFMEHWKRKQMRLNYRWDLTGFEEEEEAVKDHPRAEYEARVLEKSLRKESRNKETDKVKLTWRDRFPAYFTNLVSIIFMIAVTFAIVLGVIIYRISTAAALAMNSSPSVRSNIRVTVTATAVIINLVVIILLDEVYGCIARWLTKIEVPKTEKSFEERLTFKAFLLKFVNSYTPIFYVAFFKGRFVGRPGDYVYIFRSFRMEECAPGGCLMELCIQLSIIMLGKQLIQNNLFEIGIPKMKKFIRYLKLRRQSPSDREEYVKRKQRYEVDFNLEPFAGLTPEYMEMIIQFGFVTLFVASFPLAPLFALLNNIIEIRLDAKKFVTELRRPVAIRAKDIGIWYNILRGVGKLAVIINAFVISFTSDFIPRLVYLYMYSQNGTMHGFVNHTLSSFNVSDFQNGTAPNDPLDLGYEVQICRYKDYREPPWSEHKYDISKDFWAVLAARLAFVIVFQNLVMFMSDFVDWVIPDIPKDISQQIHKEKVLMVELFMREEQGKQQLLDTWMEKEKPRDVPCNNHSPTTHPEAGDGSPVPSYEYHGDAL
CRFR2-BP ag: CRF-BP/CRF-R2 complex agonism | activation, % at 13.2 µM | 350,000 compounds, 0.46% hits | HEK293 CRF-R2/CRF-BP, calcium dye fluorescence (FLIPR); percent of saturating CRF peptide response;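 active means activation of at least 50%, plus an integration ratio under a set limit after plate pattern correction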
ANO1 block: mouse TMEM16A channel inhibition, primary screen; Q8BHY3; HEK293 TMEM16A/YFP iodide influx fluorescence, ionomycin; normalized B-score (activity score, 25-100; higher = stronger inhibition) at 10 µM; 310,000 compounds, 1.2% hits;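 active means ratio plate-corrected score three or more library SD toward inhibition, starting fluorescence score within five deviations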;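 further: score derived from kinetic fluorescence span divided by baseline fluorescence per well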
TAAR1 agonist: agonists of human TAAR1. 360,000 compounds, 0.99% hits. CHO RD-HGA16 TAAR1, Fluo-8 calcium fluorescence; vehicle wells 0%, saturating PEA agonist 100%. Q96RJ0. activation, % at 3 µM;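 active means activation above the mean activation of all test compounds in the run plus 3 SD, cut at about 38% in these data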
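Assay system – CHO-derived RD-HGA16 cells with stable Gα16 and human TAAR1 · Compound dosing – one-point dosing at 3 µM (nominal) · Incubation – 17-24 h seeding, 75 min 37 °C dye, 30 min RT · Measured by – kinetic Fluo-8 calcium fluorescence · Control set – DMSO vehicle as 0%, PEA at EC100 as 100% · Repeats – single well for each compound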
CRFBP-R2 block: CRF-BP/CRF-R2 complex antagonism. HEK293 CRF-R2/CRF-BP, CRF-induced calcium fluorescence. inhibition, % at 11.8 µM. 350,000 compounds, 0.59% hits;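 active means inhibition of the ligand-induced calcium signal above about 50% at the single tested concentration, limit read from the data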
TAAR1 antagonist: human TAAR1 antagonism; Q96RJ0; CHO RD-HGA16 TAAR1, Fluo-8 calcium fluorescence, antagonist; inhibition, % at 3 µM; 360,000 compounds, 1.5% hits;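 active means inhibition above a per-plate cutoff, the mean inhibition of test compounds on that plate plus 3 SD, cut at about 49% in these data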
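System: CHO RD-HGA16 cells bearing hTAAR1. Reagent: EC80 β-phenethylamine stimulus. Schedule: seeding 17-24 h prior, 75-min 37 °C, 30-min RT dye loading. Signal: Fluo-8 intracellular calcium dye fluorescence, real-time kinetic reads. Read-out: % inhibition from peak post-agonist over basal fluorescence ratio. Benchmarks: vehicle wells and EC80 agonist wells. Replicates: n of 1.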
TAAR1 nonsel count: nonselective antagonist in TAAR1 antagonist counter-screen; shares compounds with TAAR1 antagonist; counterscreen cell line, calcium fluorescence, antagonist mode; inhibition, % at 3 µM; 2,400 compounds, 77% hits; AID 651780; in the data active means inhibition above about 22%;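 further: CHO-Ga16 host cells stimulated with ATP at an EC80 level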
TAAR1 ant conf: human TAAR1 antagonism, confirmed; TAAR1-expressing cells, fluorescence antagonist read-out; shares compounds with TAAR1 antagonist; AID 651785; 2,400 compounds, 40% hits; inhibition, % at 3 µM; in the data active means inhibition above about 49%;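 further: CHO-Ga16 host cells challenged with agonist PEA near its EC80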
Ga16 ag counter: nonselective Ga16 agonism, counter-screen | shares compounds with TAAR1 antagonist | Ga16-expressing cells, calcium fluorescence, agonist counterscreen | activation, % at 3 µM | 2,400 compounds, 18% hits | AID 651953; in the data active means activation above about 12%
TAAR1 ag count: activates human TAAR1 in antagonist counter-screen. shares compounds with TAAR1 antagonist. hTAAR1 cell line, fluorescence activation, agonist mode. activation, % at 3 µM. 2,400 compounds, 2% hits; in the data active means activation above about 37%;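 further: CHO cells stably expressing TAAR1 with calcium dye readout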
A number is an active result; . = inactive; / = not tested or not shown. Only some compounds are listed: those with a hit (about 3.9% of all), similar ones and a draw of the others.

SMILES | ANO1 activ | CRFR2-BP ag | ANO1 block | TAAR1 agonist | CRFBP-R2 block | TAAR1 antagonist | TAAR1 nonsel count | TAAR1 ant conf | Ga16 ag counter | TAAR1 ag count
CC1=C(C(=O)N2CCOCC2)C(c2ccccc2F)NC(=O)N1 (stereo unspecified) | . | . | . | . | . | . | / | / | / | /
CC(=O)Nc1ccc(C(=O)N/N=C/c2ccccc2OC(=O)c2ccc(Cl)cc2)cc1 | . | . | . | . | . | 52 | 35 | . | . | .
CCCCCCCCNc1ccccc1S(=O)(=O)NCc1ccccc1 | / | . | / | . | . | . | / | / | / | /
COc1cc(-c2[nH]nc3c2C(c2ccoc2)C(C#N)=C(N)O3)cc(OC)c1OC (stereo unspecified) | . | . | . | . | . | 74 | 34 | 57 | . | .
CCc1nc2ccc(C(=O)NCc3ccc4c(c3)OCO4)cn2c1N(C)CCC(C)C | / | / | / | . | / | 67.3 | . | . | . | .
Oc1ccccc1C(=S)N1CCN(C(=S)c2ccccc2O)CC1 | . | . | . | . | . | . | / | / | / | /
Cc1sc2ncnc(N3CCC(C(=O)N(C)CC(=O)Nc4ccccc4Br)CC3)c2c1C | . | . | . | . | . | 63 | 27 | . | . | .
CC(=O)N[C@@H](Cc1c[nH]c2ccccc12)C(=O)NC1CC1 | . | . | . | . | . | . | / | / | / | /
Oc1ccccc1N1CCN(C(=S)Nc2ccc(SC(F)F)cc2)CC1 | . | . | . | . | . | 83 | 42 | 55 | 14 | .
CN(c1ccccc1)S(=O)(=O)c1ccc(C(=O)NCc2ccc(F)cc2)cc1 | . | . | / | . | . | 64 | 42 | 58 | 12 | .
COc1ccc(S(=O)(=O)N(C)CC(=O)NCc2ccccc2)cc1OC | . | . | . | . | . | 91.5 | . | . | . | .
COc1ccc(-c2ncnc(C(F)(F)F)c2-c2csc(C)n2)c(O)c1 | . | . | . | . | . | . | / | / | / | /
COc1cc(NC(=O)N2CCNC2=O)cc(C(=O)Nc2cccc(C(F)(F)F)c2)c1 | . | . | . | . | . | 51 | . | . | . | .
O=C(COc1ccc(Cl)cc1)Nc1nc(-c2cccs2)cs1 | . | . | 100 | . | . | 68 | 23 | . | . | .
NC(=O)c1ccc(NCCc2ccccc2)c([N+](=O)[O-])c1 | . | . | . | . | . | . | / | / | / | /
COc1ccc(OC)c(NC(=O)c2cccc(N3C(=O)C4C5C=CC(C6CC56)C4C3=O)c2)c1 (stereo unspecified) | . | . | . | . | . | 75.0 | 46.2 | 61.9 | 13.2 | .
O=C1N[C@@H](Cc2ccccc2)COC(=O)[C@@H](Cc2ccc(F)cc2)CC/C=C/C[C@H]1CC(=O)N(CCO)Cc1ccccc1 | . | . | / | . | . | 65.8 | 30.5 | . | . | .
Cc1cccn2c(CN(C)CC3Cc4ccccc4O3)c(C(=O)N3CCCCC3)nc12 (stereo unspecified) | . | . | . | . | . | . | / | / | / | /
O=C1N[C@@H](c2ccccc2)COC(=O)[C@@H](Cc2ccc(F)cc2)C/C=C\C[C@H]1CC(=O)N(CCO)Cc1ccccc1 | . | . | / | . | . | 58.8 | 36.5 | 57.7 | 13.6 | .
CCOC(=O)C1CCCN(S(=O)(=O)c2ccc(Cl)nc2)C1 (stereo unspecified) | . | . | . | . | . | . | / | / | / | /
COc1nc(NCCc2ccc(OC)c(OC)c2)nc(Nc2ccccc2)n1 | . | . | . | . | . | . | / | / | / | /
Cc1c(C(=O)N2CCN(c3ccccc3)CC2)oc2c1C(=O)CC(C)(C)C2 | . | . | . | . | . | 67 | 30 | 53 | . | .
Fc1ccc(C(CCCn2nnc(-c3cccnc3)n2)c2ccc(F)cc2)cc1 | . | . | 100 | . | . | 90 | 39 | 58 | . | .
CCOC(=O)/C=C/C(=O)Nc1ccc(S(=O)(=O)Nc2nccs2)cc1 | . | . | . | . | . | . | / | / | / | /
COC(CNC(=O)C1CCCCC1C(=O)O)OC (stereo unspecified) | . | . | . | . | . | . | / | / | / | /
SMILES | ANO1 activ | CRFR2-BP ag | ANO1 block | TAAR1 agonist | CRFBP-R2 block | TAAR1 antagonist | TAAR1 nonsel count | TAAR1 ant conf | Ga16 ag counter | TAAR1 ag count
O=C1CC(c2ccco2)CC2=C1C1c3ccccc3C(=O)N1c1ccccc1N2 (stereo unspecified) | . | . | . | . | . | 63.5 | 23.8 | . | . | .
COc1ccc(C2CC(=O)C(c3cccc(C)c3)=CN2Cc2ccccc2)cc1 (stereo unspecified) | / | / | / | . | / | 66.0 | 22.4 | . | . | .
O=C(NCCN1CCOCC1)c1ccc(=O)n(Cc2ccc(Cl)cc2)c1 | . | . | . | . | . | 105.4 | . | . | . | .
COc1cc(C=O)ccc1OCC(=O)Nc1cccc(S(=O)(=O)N(C)c2ccccc2)c1 | . | . | . | . | . | 62.6 | 34.9 | 53.9 | . | .
CC(C)C1C(=O)N(Cc2cn(CCC3OCCO3)nn2)CCS(=O)(=O)N1Cc1ccc(-c2ccc(F)cc2)cc1 (stereo unspecified) | / | . | / | . | . | . | / | / | / | /
COc1ccc(C(=O)NCCSc2ccccc2)cc1OC | . | . | . | . | . | . | / | / | / | /
COc1ccc2nc(-c3ccc(CN4CCC(c5nc6ccccc6[nH]5)CC4)cc3)c(-c3ccccc3)nc2c1 | / | / | / | . | / | 76 | 34 | . | . | .
COc1ccc(-n2nc3c(c2NC(=O)c2ccccc2S(=O)(=O)C(F)F)CS(=O)(=O)C3)cc1 | . | . | . | . | . | . | / | / | / | /
CC(=O)c1ccccc1NC(=O)COC(=O)c1cc(C)oc1C | . | . | / | . | . | 54.5 | . | . | . | .
COc1cccc(N(CC(=O)NC2CCCC2)C(=O)CCC(=O)Nc2cc(C)on2)c1 | . | . | . | . | . | . | / | / | / | /
O=C(COC(=O)c1cccc(S(=O)(=O)N2CCN(c3ccccc3)CC2)c1)NCC1CCCO1 (stereo unspecified) | . | . | . | . | . | . | / | / | / | /
